Assay results published in ChEMBL document CHEMBL5380783, “N-Substituted l-Iminosugars for the Treatment of Sanfilippo Type B Syndrome” (J Med Chem, 2023).
Calls of active or inactive are those of the source. The rule behind the calls is not given here.

How the values were obtained:
HeLa [1] = assay: Downregulation of SDC2 protein expression in human HeLa cells at 20 uM incubated for 24 hrs by western blot analysis; format: functional, cell-based
IB3-1 [2] = assay: Antiproliferative activity against human IB3-1 cells upto 100 uM; format: toxicity, cell-based; settings: ib3-1, 100 µM
Fibroblast [3] = assay: Inhibition of lysosomal defects in MPS-1 patient derived human fibroblast cells assessed as reduction in accumulation of enlarged LAMP1-positive lysosomal structures within the cytoplasm at 40 uM incubated for 48 hrs by LAMP1 staining based indirect immunofluorescence assay; format: functional, cell-based
Summary of the method: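 MPS I patient fibroblasts grown on coverslips with 40 μM compound for 48 h. Immunostained for HS (10E4) and Lamp1 with DAPI, imaged by confocal microscopy. Mean fluorescence intensity expressed relative to untreated cells, 50 random cells from three independent experiments.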

SK-N-BE(2) [4] = assay: Inhibition of lysosomal defects in NAGLU-silenced human SK-NBE cell clones assessed as dispersion of lysosomes all over the cytoplasm at 20 uM incubated for 48 hrs by LAMP1 staining based indirect immunofluorescence assay; format: functional
Summary of the method: (§1)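 Control and NAGLU-silenced SK-NBE clones grown on coverslips with 20 μM compound for 48 h. Fixed in 3.7% formaldehyde, permeabilized with saponin/BSA buffer, stained with anti-Lamp1 or anti-HS 10E4 for 1 h, then Alexa secondaries. Confocal imaging with 63× objective. Scored as percent cells with enlarged Lamp1 structures or membrane HS, plus mean fluorescence intensity, over 50 random cells from three experiments.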

HaCaT [5] = assay: Cytotoxicity against human HaCaT cells assessed as induction of apoptosis upto 100 uM; format: toxicity, cell-based
IB3-1 [6] = assay: Cytotoxicity against human IB3-1 cells assessed as induction of apoptosis upto 100 uM; format: toxicity, cell-based; settings: ib3-1, 100 µM
SK-N-BE(2) [7] = assay: Inhibition of lysosomal defects in NAGLU-silenced human SK-NBE cell clones assessed as reduction in accumulation of enlarged LAMP1-positive lysosomal structures within the cytoplasm at 20 uM incubated for 48 hrs by LAMP1 staining based indirect immunofluorescence assay; format: functional; summary of the method: as §1
SK-N-BE(2) [8] = assay: Inhibition of heparan sulfate accumulation on cell membrane in NAGLU-silenced human SK-NBE cells clone at 20 uM incubated for 48 hrs by indirect immunofluorescence staining analysis; format: functional, cell-based; summary of the method: as §1
Fibroblast [9] = assay: Inhibition of heparan sulfate accumulation on cell membrane in MPS-1 patient derived human fibroblast cells at 20 uM incubated for 48 hrs by indirect immunofluorescence staining analysis; format: functional, cell-based
Summary of the method: (§2)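 HDFa, MPS IIIA, MPS IIIB and MPS I patient fibroblasts in DMEM, 10% FBS, grown 48 h on coverslips with 20 μM compound. Double immunostained for HS (10E4) and Lamp1 with DAPI, confocal imaging. Mean fluorescence intensity expressed relative to untreated cells (d-enantiomers: percent positive cells), 50 random cells from three experiments.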

SK-N-BE(2) [10] = assay: Inhibition of amyloid beta (1 to 42) accumulation in cytoplasm of NAGLU-silenced human SK-NBE cell clones at 20 uM incubated for 48 hrs by indirect immunofluorescence staining based analysis; format: functional
Summary of the method: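 NAGLU-silenced SK-NBE clone on coverslips, exposed to 20 μM compound for 48 h. Cells fixed in formaldehyde, permeabilized with saponin, stained with anti-Aβ1-42 antibody and fluorescent secondary, imaged by confocal microscopy. Cells bearing Aβ1-42-positive structures counted among 50 random cells from three independent experiments; untreated clone as comparator.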

HeLa [11] = assay: Cytotoxicity against human HeLa cells assessed as reduction in cell viability at 20 uM incubated for 48 hrs by trypan blue exclusion method; format: functional, cell-based
Summary of the method: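 HeLa cells seeded at 100,000 per well and grown overnight in complete RPMI. Exposed to 20 μM compound in the same medium for 48 h at 37 °C; untreated mock as control. Cells trypsinized, live cells counted by trypan blue exclusion on an automated counter. Means of three independent experiments, each in triplicate, with s.e.m.; Student's t-test, p < 0.05.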

[12] = Antiproliferative activity against human CuFi cells upto 100 uM; format: toxicity, cell-based
Fibroblast [13] = assay: Inhibition of heparan sulfate accumulation on cell membrane in Sanfilippo-A patient derived human fibroblast cells at 20 uM incubated for 48 hrs by indirect immunofluorescence staining analysis; format: functional, cell-based; summary of the method: as §2
HaCaT [14] = assay: Antiproliferative activity against human HaCaT cells upto 100 uM; format: toxicity, cell-based
[15] = system: Alpha-N-acetylglucosaminidase (Homo sapiens), P54802 [UNDEFINED MUTATION]; assay: Nonactive chaperone activity against mutated NAGLU in Sanfilippo-B patient derived human fibroblast cells assessed as co-localization of NAGLU with lysosomes by measuring NAGLU/Lamp1-positive structures at 20 uM incubated for 48 hrs by indirect immunofluorescence staining based analysis; format: cell-based
Summary of the method: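 HDFa and MPS IIIB fibroblasts, with or without (mock) 20 μM compound, for 48 h on coverslips. Co-stained for NAGLU and Lamp1 with DAPI, confocal imaging. NAGLU–lysosome co-localization quantified as mean fluorescence relative to untreated cells, 50 random cells from three experiments.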

HeLa [16] = assay: Upregulation of NAGLU protein expression in human HeLa cells at 20 uM incubated for 24 hrs by western blot analysis; format: functional, cell-based
SK-N-BE(2) [17] = assay: Effect on heparan sulfate changes in human SK-NBE cell membrane at 20 uM incubated for 48 hrs by indirect immunofluorescence staining analysis; format: functional, cell-based; summary of the method: as §1
HeLa [18] = assay: Downregulation of EXT2 protein expression in human HeLa cells at 20 uM incubated for 24 hrs by western blot analysis; format: functional, cell-based
Fibroblast [19] = assay: Inhibition of lysosomal defects in Sanfilippo-B patient derived human fibroblast cells assessed as reduction in more concentrated lysosomal distribution in the perinuclear region of the cytoplasm at 20 uM incubated for 48 hrs by LAMP1 staining based indirect immunofluorescence assay; format: functional, cell-based; summary of the method: as §2
[20] = Cytotoxicity against human CuFi cells assessed as induction of apoptosis upto 100 uM; format: toxicity, cell-based
[21] = system: Alpha-N-acetylglucosaminidase (Homo sapiens), P54802 [UNDEFINED MUTATION]; assay: Stabilization of mutated NAGLU in Sanfilippo-B patient derived human fibroblast cells assessed as increase in NAGLU activity using 4-methylumbelliferyl-N-acetyl-alpha-D-glucosaminide as substrate at 20 uM cells pretreated for 2 hrs with substrate followed by compound addition by fluorescence based analysis relative to control; format: cell-based
Summary of the method: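 Pellets of 5 × 10^5 MPS IIIB or HDFa fibroblasts lysed by 10 freeze–thaw cycles and clarified at 4 °C; protein by Lowry. Lysate incubated 2 h with 2 mM 4-methylumbelliferyl-N-acetyl-α-D-glucosaminide stock in 0.2 M Na-acetate pH 4.5, compound added at 20 μM. Activity normalized to protein, expressed as nmol substrate hydrolysed per h per mg.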

Sequence of Alpha-N-acetylglucosaminidase (Homo sapiens), P54802 [UNDEFINED MUTATION] (P54802 whole entry, looked up, stated change not applied): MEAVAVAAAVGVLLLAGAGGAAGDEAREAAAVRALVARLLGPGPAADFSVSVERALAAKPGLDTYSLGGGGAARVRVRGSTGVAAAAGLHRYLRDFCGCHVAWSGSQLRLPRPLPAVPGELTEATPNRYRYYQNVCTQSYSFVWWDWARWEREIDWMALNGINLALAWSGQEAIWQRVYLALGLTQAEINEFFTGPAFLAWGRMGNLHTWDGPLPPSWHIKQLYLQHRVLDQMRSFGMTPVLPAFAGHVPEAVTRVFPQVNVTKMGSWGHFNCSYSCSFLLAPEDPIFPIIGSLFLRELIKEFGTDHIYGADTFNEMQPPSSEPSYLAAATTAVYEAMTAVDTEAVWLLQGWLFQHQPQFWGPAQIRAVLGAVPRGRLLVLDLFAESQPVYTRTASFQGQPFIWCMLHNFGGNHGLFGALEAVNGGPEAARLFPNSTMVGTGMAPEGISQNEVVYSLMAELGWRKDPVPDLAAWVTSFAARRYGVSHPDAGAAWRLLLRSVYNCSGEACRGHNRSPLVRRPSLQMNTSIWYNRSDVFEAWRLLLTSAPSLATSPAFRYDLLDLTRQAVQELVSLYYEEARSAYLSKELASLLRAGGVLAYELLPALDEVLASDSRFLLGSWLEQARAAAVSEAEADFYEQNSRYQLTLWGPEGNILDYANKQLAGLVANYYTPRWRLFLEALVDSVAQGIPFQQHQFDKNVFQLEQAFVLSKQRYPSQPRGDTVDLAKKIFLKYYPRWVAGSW

With Cl.OC[C@H]1[C@H](O)[C@@H](O)[C@H](O)CN1CCCCCOCC12CC3CC(CC(C3)C1)C2 the inhibition (HeLa [1]) was “inactive”, the Activity (IB3-1 [2]) was “Non-Toxic” and the inhibition (Fibroblast [3]) was “Active”. For the same compound, the inhibition (SK-N-BE(2) [4]) was “Active”, the Activity (HaCaT [5]) was “Non-Toxic” and the Activity (IB3-1 [6]) was “Non-Toxic”. The inhibition (SK-N-BE(2) [7]) was “Active”, the inhibition (SK-N-BE(2) [8]) was “Active” and the inhibition (Fibroblast [9]) was “inactive”. For the same compound, the inhibition (SK-N-BE(2) [10]) was “Active”, the Activity (HeLa [11]) was “Active” and the Activity [12] was “Non-Toxic”. The inhibition (Fibroblast [13]) was “Active”, the Activity (HaCaT [14]) was “Non-Toxic” and the Activity [15] was “Active”. For the same compound, the Activity (HeLa [16]) was “Active”, the Activity (SK-N-BE(2) [17]) was “inactive” and the inhibition (HeLa [18]) was “inactive”. The inhibition (Fibroblast [19]) was “Active” and the Activity [20] was “Non-Toxic”.
For CCCCN1C[C@@H](O)[C@H](O)[C@@H](O)[C@@H]1CO.Cl, the inhibition (HeLa [1]) was “inactive”, the Activity (IB3-1 [2]) was “Non-Toxic” and the inhibition (Fibroblast [3]) was “Active”. For the same compound, the inhibition (SK-N-BE(2) [4]) was “Active”, the Activity (HaCaT [5]) was “Non-Toxic” and the Activity (IB3-1 [6]) was “Non-Toxic”. For the same compound, the inhibition (SK-N-BE(2) [7]) was “Active”, the inhibition (SK-N-BE(2) [8]) was “Active” and the inhibition (Fibroblast [9]) was “inactive”. For the same compound, the inhibition (SK-N-BE(2) [10]) was “Active”, the Activity (HeLa [11]) was “Active” and the Activity [12] was “Non-Toxic”. The inhibition (Fibroblast [13]) was “Active”, the Activity (HaCaT [14]) was “Non-Toxic” and the Activity [15] was “Active”. The Activity (HeLa [16]) was “Active”, the fold change (FC) [21] was 20 and the Activity (SK-N-BE(2) [17]) was “inactive”. For the same compound, the inhibition (HeLa [18]) was “Active”, the inhibition (Fibroblast [19]) was “Active” and the Activity [20] was “Non-Toxic”.
For Cl.OC[C@@H]1NC[C@@H](O)[C@H](O)[C@H]1O, the inhibition (HeLa [1]) was “inactive”, the Activity (IB3-1 [2]) was “Non-Toxic” and the inhibition (Fibroblast [3]) was “Active”. For the same compound, the inhibition (SK-N-BE(2) [4]) was “Active”, the Activity (HaCaT [5]) was “Non-Toxic” and the Activity (IB3-1 [6]) was “Non-Toxic”. The inhibition (SK-N-BE(2) [7]) was “Active”, the inhibition (SK-N-BE(2) [8]) was “Active” and the inhibition (Fibroblast [9]) was “inactive”. The inhibition (SK-N-BE(2) [10]) was “Active”, the Activity (HeLa [11]) was “Active” and the Activity [12] was “Non-Toxic”. For the same compound, the inhibition (Fibroblast [13]) was “Active”, the Activity (HaCaT [14]) was “Non-Toxic” and the Activity [15] was “Active”. For the same compound, the Activity (HeLa [16]) was “Active”, the Activity (SK-N-BE(2) [17]) was “inactive” and the inhibition (HeLa [18]) was “Active”. The inhibition (Fibroblast [19]) was “Active” and the Activity [20] was “Non-Toxic”.
For COCCCCCCCCCN1C[C@@H](O)[C@H](O)[C@@H](O)[C@@H]1CO.Cl, the inhibition (HeLa [1]) was “inactive”, the Activity (IB3-1 [2]) was “Non-Toxic” and the inhibition (Fibroblast [3]) was “Active”. For the same compound, the inhibition (SK-N-BE(2) [4]) was “Active”, the Activity (HaCaT [5]) was “Non-Toxic” and the Activity (IB3-1 [6]) was “Non-Toxic”. For the same compound, the inhibition (SK-N-BE(2) [7]) was “Active”, the inhibition (SK-N-BE(2) [8]) was “Active” and the inhibition (Fibroblast [9]) was “inactive”. The inhibition (SK-N-BE(2) [10]) was “Active”, the Activity (HeLa [11]) was “Active” and the Activity [12] was “Non-Toxic”. The inhibition (Fibroblast [13]) was “Active”, the Activity (HaCaT [14]) was “Non-Toxic” and the Activity [15] was “Active”. For the same compound, the Activity (HeLa [16]) was “Active”, the Activity (SK-N-BE(2) [17]) was “inactive” and the inhibition (HeLa [18]) was “inactive”. The inhibition (Fibroblast [19]) was “Active” and the Activity [20] was “Non-Toxic”.
